# Published values from different studies.
# Lines come from different studies, so protocols differ.
# Target: Cyclin-dependent kinase 7 (CDK7, Homo sapiens, UniProt P50613)
Compound,observed,method,tested at,remaining binding
FC(F)(F)Oc1cccc(-c2cnc3ccc(-c4ccncc4)nn23)c1,cell-free assay,competition with immobilised ligand,5 µM,0.85%
O=C(NCCCC1CCCCC1)c1ccc(CNC(=O)c2cnn(-c3ccccc3)c2C(F)(F)F)cc1,cell-free assay,competition with immobilised ligand,0.1 µM,100%
COc1ncc2cc3ccccc3nc2c1C#N,cell-free assay,competition with immobilised ligand,5 µM,100%
O=C(c1ccc(Nc2ncc(Cl)c(-c3cc4ccccc4s3)n2)cc1)N1CCC(N2CCCC2)CC1,binding,competition with immobilised ligand,1 µM,1.5%
COc1cnc(Nc2cccc(S(N)(=O)=O)c2)nc1N1CCN(c2ccccc2)CC1,binding,competition with immobilised ligand,1 µM,84%
O=S(=O)(NC1CCC(c2cc(F)ccc2F)(S(=O)(=O)c2ccc(Cl)cc2)CC1)C(F)(F)F (centres unmarked),cell-free assay,competition with immobilised ligand,1 µM,100%
C[C@@H]1CCN(c2nccc(-c3cnn4ncccc34)n2)C1,binding,,1 µM,35%
CCC(=N\O)/C(C)=C/c1ccc(F)cc1,cell-free assay,competition with immobilised ligand,1 µM,60%
CNC(=O)[C@@H]1CC[C@@H](n2c(-c3ccc4cnccc4c3)nc3ccc(C(=O)NCc4cccc(C(N)=O)c4)cc32)C1,binding,competition with immobilised ligand,1 µM,100%
CN(C)c1nccc(-c2cnc3ncccn23)n1,binding,,1 µM,29%
Cc1c(C(=O)O)cc(-c2ccc(C3CCNCC3)cc2)c2ccc(-c3ccc(C(F)(F)F)cc3)cc12,binding,competition with immobilised ligand,1 µM,97%
N[C@@H]1CCN(c2nccc(-c3cnn4ncccc34)n2)C1,binding,,1 µM,21%
C[C@@H]1CN(c2ccc3ncc(-c4ccc5[nH]nc(C6CC6)c5c4)n3n2)C[C@H](C)O1,binding,competition with immobilised ligand,0.5 µM,23%
Nc1ncc2c(n1)-c1c([nH]c3ccc(C#CC4CC4)cc13)CCCC2,binding,competition with immobilised ligand,1 µM,92%
O=C(Nc1cccnn1)N1CC(C/C=C/c2cncc(Oc3ccc(C(F)(F)F)cn3)n2)C1,cell-free assay,competition with immobilised ligand,1 µM,81%
O=C(Nc1c[nH]nc1C(=O)NC1CCNCC1)c1cc(F)cc(F)c1,binding,competition with immobilised ligand,1 µM,5.6%
O=C(O)c1cc(-c2ccc(C3CCNCC3)cc2)c2ccc(-c3ccc(C(F)(F)F)cc3)cc2c1,cell-free assay,competition with immobilised ligand,1 µM,82%
CC1CCCN1c1nccc(-c2cnn3ncccc23)n1 (centres unmarked),binding,,1 µM,100%
C[C@@H](c1ccc(-n2cnc3c(N)ncnc32)cc1)N1CCc2nn(C)c(Cc3ccccc3)c2C1=O,binding,competition with immobilised ligand,0.1 µM,45%
O=C(NCCCN1CCOCC1)c1ccc(Nc2nccc(-c3cc4ccccc4s3)n2)cc1,binding,competition with immobilised ligand,1 µM,40%
Cc1cnn2ncc(-c3ccnc(N(C)C)n3)c2c1,binding,,1 µM,61%
O=C(c1ccc(Nc2ncc(Cl)c(-c3ccc(Cl)s3)n2)cc1)N1CCC(N2CCCC2)CC1,binding,competition with immobilised ligand,1 µM,0.55%
CS(=O)(=O)NCC[C@H](NC(=O)c1cncc2c1cnn2-c1ccc(F)cc1)c1ccnc(S(C)(=O)=O)c1,cell-free assay,competition with immobilised ligand,1 µM,100%
